In brackets after ≈: the same amount, converted by molar mass. Activity calls are given as the source filed them. The calls are words filed in the database; no cut-off is given here.
Legend:
Rhizopus arrhizus [1] = assay: Antifungal activity against drug-intermediate Rhizopus oryzae UTHSC 05-3032 infected in OF1 mouse assessed as reduction in kidney fungal load at 10-30 mg/kg, po bid treated 24 hrs after fungal infection; type: functional, organism-based
Summary of the method: (§1)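 Tissue burden in immunosuppressed male OF1 mice, using cyclophosphamide 200 mg/kg i.p. plus 5-fluorouracil 150 mg/kg i.v. on day −1. Mice received 2 × 10^4 CFU i.v. by tail vein, then oral gavage at 10, 20 or 30 mg/kg BID from 24 h post-challenge, with ceftazidime cover; untreated controls. Groups of 10 were killed on day 4. Kidneys and brains were homogenized in 2 ml saline, serially diluted 10-fold, plated on PDA and counted after 24 h at 35°C.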

Rhizopus arrhizus [2] = assay: Antifungal activity against drug-susceptible Rhizopus oryzae UTHSC 04-2459 by broth microdilution method; type: functional
Summary of the method: (§2)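 CLSI broth microdilution for filamentous fungi (M38-A2); MIC recorded in µg/ml against clinical isolates; breakpoints applied at 24 h.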

Rhizopus arrhizus [3] = assay: Antifungal activity against drug-susceptible Rhizopus oryzae UTHSC 06-2374 at 5 ug by disk diffusion assay; type: functional; details: read-out: DIZ
Summary of the method: (§3)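 Neo-Sensitabs tablet diffusion on Mueller-Hinton agar, run per the mould guidelines. Tablets are 9 mm in diameter and carry 5 ug posaconazole. The read-out is the inhibition zone diameter in mm.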

Rhizopus arrhizus [4] = assay: Antifungal activity against drug-susceptible Rhizopus oryzae UTHSC 02-2882 at 5 ug by disk diffusion assay; type: functional; details: read-out: DIZ
Summary of the method: (§4)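 Neo-Sensitabs tablet diffusion on Mueller-Hinton agar, following the guidelines for molds. Tablets were 9 mm in diameter and held 5 µg of drug. The read-out was inhibition zone diameter in mm.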

Rhizopus arrhizus [5] = assay: Antifungal activity against drug-susceptible Rhizopus oryzae UTHSC 03-3110 at 5 ug by disk diffusion assay; type: functional; details: read-out: DIZ
Summary of the method: (§5)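 Neo-Sensitabs tablet diffusion on Mueller-Hinton agar, following guidelines for molds; 9 mm tablets containing 5 µg posaconazole; inhibition zone diameter measured in mm; zone breakpoints applied at 24 h.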

Rhizopus arrhizus [6] = assay: Antifungal activity against drug-susceptible Rhizopus oryzae UTHSC 05-2975 after 24 to 48 hrs; type: functional
Summary of the method: (§6)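 Minimum fungicidal concentration: 20 µl from each microdilution well showing complete inhibition (optically clear) plated on potato dextrose agar, incubated 35°C for 24 to 48 h; MFC taken as lowest drug concentration giving no growth.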

Rhizopus arrhizus [7] = assay: Antifungal activity against drug-intermediate Rhizopus oryzae UTHSC 07-365 at 5 ug by disk diffusion assay; type: functional; details: UTHSC 07-365, read-out: DIZ; summary of the method: as §4
Rhizopus arrhizus [8] = assay: Antifungal activity against drug-susceptible Rhizopus oryzae UTHSC 06-434 by broth microdilution method; type: functional
Summary of the method: (§7)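 Posaconazole MIC in ug/ml, determined by broth microdilution following the CLSI guidelines for moulds (M38-A2).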

Rhizopus arrhizus [9] = assay: Antifungal activity against drug-susceptible Rhizopus oryzae UTHSC 04-2159 by broth microdilution method; type: functional; summary of the method: as §2
Rhizopus arrhizus [10] = assay: Antifungal activity against drug-intermediate Rhizopus oryzae UTHSC 04-3109 infected in OF1 mouse assessed as reduction in brain fungal load at 10-30 mg/kg, po bid treated 24 hrs after fungal infection; type: functional, organism-based; summary of the method: as §1
Rhizopus arrhizus [11] = assay: Antifungal activity against drug-susceptible Rhizopus oryzae UTHSC 06-4152 after 24 to 48 hrs; type: functional
Summary of the method: (§8)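 Minimum fungicidal concentration taken from the broth microdilution plates. From each well with complete inhibition (optically clear), 20 ul is plated on potato dextrose agar. Plates are incubated at 35°C for 24 to 48 h. The MFC is the lowest drug concentration giving no growth.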

Rhizopus arrhizus [12] = assay: Antifungal activity against drug-susceptible Rhizopus oryzae UTHSC 04-443 by broth microdilution method; type: functional; summary of the method: as §2
Rhizopus arrhizus [13] = assay: Antifungal activity against drug-susceptible Rhizopus oryzae UTHSC 06-1080 by broth microdilution method; type: functional; summary of the method: as §7
Rhizopus arrhizus [14] = assay: Antifungal activity against drug-susceptible Rhizopus oryzae UTHSC 05-1679 at 5 ug by disk diffusion assay; type: functional; details: read-out: DIZ; summary of the method: as §5
Rhizopus arrhizus [15] = assay: Antifungal activity against drug-susceptible Rhizopus oryzae UTHSC 06-4336 by broth microdilution method; type: functional; summary of the method: as §7
Rhizopus arrhizus [16] = assay: Antifungal activity against drug-susceptible Rhizopus oryzae UTHSC 06-1080 at 5 ug by disk diffusion assay; type: functional; details: read-out: DIZ; summary of the method: as §3
Rhizopus arrhizus [17] = assay: Antifungal activity against drug-susceptible Rhizopus oryzae UTHSC 05-3580 at 5 ug by disk diffusion assay; type: functional; details: read-out: DIZ; summary of the method: as §3
Rhizopus arrhizus [18] = assay: Antifungal activity against drug-susceptible Rhizopus oryzae UTHSC 05-2975 at 5 ug by disk diffusion assay; type: functional; details: read-out: DIZ; summary of the method: as §3
Rhizopus arrhizus [19] = assay: Antifungal activity against drug-susceptible Rhizopus oryzae UTHSC 06-3913 by broth microdilution method; type: functional; summary of the method: as §7
Rhizopus arrhizus [20] = assay: Antifungal activity against drug-intermediate Rhizopus oryzae UTHSC 03-3165 at 5 ug by disk diffusion assay; type: functional; details: read-out: DIZ; summary of the method: as §4
Rhizopus arrhizus [21] = assay: Antifungal activity against drug-susceptible Rhizopus oryzae UTHSC 04-1220 by broth microdilution method; type: functional; summary of the method: as §2
Rhizopus arrhizus [22] = assay: Antifungal activity against drug-intermediate Rhizopus oryzae UTHSC 03-285 after 24 to 48 hrs; type: functional
Rhizopus arrhizus [23] = assay: Antifungal activity against drug-susceptible Rhizopus oryzae UTHSC 02-439 after 24 to 48 hrs; type: functional
Rhizopus arrhizus [24] = assay: Antifungal activity against drug-susceptible Rhizopus oryzae UTHSC 06-2374 by broth microdilution method; type: functional; summary of the method: as §7
Rhizopus arrhizus [25] = assay: Antifungal activity against drug-susceptible Rhizopus oryzae UTHSC 06-4035 by broth microdilution method; type: functional; summary of the method: as §7
Rhizopus arrhizus [26] = assay: Antifungal activity against drug-intermediate Rhizopus oryzae UTHSC 03-285 at 5 ug by disk diffusion assay; type: functional; details: read-out: DIZ; summary of the method: as §4
Rhizopus arrhizus [27] = assay: Antifungal activity against drug-susceptible Rhizopus oryzae UTHSC 03-112 by broth microdilution method; type: functional
Summary of the method: (§9)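 Broth microdilution MIC in µg/ml, run per the CLSI (formerly NCCLS) guideline for filamentous fungi, M38-A2.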

Rhizopus arrhizus [28] = assay: Antifungal activity against drug-susceptible Rhizopus oryzae UTHSC 03-547 at 5 ug by disk diffusion assay; type: functional; details: read-out: DIZ; summary of the method: as §5
Rhizopus arrhizus [29] = assay: Antifungal activity against drug-susceptible Rhizopus oryzae UTHSC 03-228 at 5 ug by disk diffusion assay; type: functional; details: read-out: DIZ; summary of the method: as §4
Rhizopus arrhizus [30] = assay: Antifungal activity against drug-susceptible Rhizopus oryzae UTHSC 04-278 after 24 to 48 hrs; type: functional; summary of the method: as §6
Rhizopus arrhizus [31] = assay: Antifungal activity against drug-susceptible Rhizopus oryzae UTHSC 05-197 by broth microdilution method; type: functional; summary of the method: as §2
Rhizopus arrhizus [32] = assay: Antifungal activity against drug-susceptible Rhizopus oryzae UTHSC 2868 at 5 ug by disk diffusion assay; type: functional; details: read-out: DIZ
Rhizopus arrhizus [33] = assay: Antifungal activity against drug-susceptible Rhizopus oryzae UTHSC 03-2970 by broth microdilution method; type: functional; summary of the method: as §9
Rhizopus arrhizus [34] = assay: Antifungal activity against drug-susceptible Rhizopus oryzae UTHSC 04-1613 at 5 ug by disk diffusion assay; type: functional; details: read-out: DIZ; summary of the method: as §5
Rhizopus arrhizus [35] = assay: Antifungal activity against drug-susceptible Rhizopus oryzae UTHSC 02-2882 after 24 to 48 hrs; type: functional
Rhizopus arrhizus [36] = assay: Antifungal activity against drug-susceptible Rhizopus oryzae UTHSC 06-4152 at 5 ug by disk diffusion assay; type: functional; details: read-out: DIZ; summary of the method: as §3
Rhizopus arrhizus [37] = assay: Antifungal activity against drug-susceptible Rhizopus oryzae UTHSC 04-2159 after 24 to 48 hrs; type: functional; summary of the method: as §6
Rhizopus arrhizus [38] = assay: Antifungal activity against drug-susceptible Rhizopus oryzae UTHSC 05-3132 at 5 ug by disk diffusion assay; type: functional; details: read-out: DIZ; summary of the method: as §3
Rhizopus arrhizus [39] = assay: Antifungal activity against drug-susceptible Rhizopus oryzae UTHSC 06-4336 after 24 to 48 hrs; type: functional; summary of the method: as §8
Rhizopus arrhizus [40] = assay: Antifungal activity against drug-susceptible Rhizopus oryzae UTHSC 06-1301 after 24 to 48 hrs; type: functional; summary of the method: as §8

CC[C@@H]([C@H](C)O)n1ncn(-c2ccc(N3CCN(c4ccc(OC[C@@H]5CO[C@@](Cn6cncn6)(c6ccc(F)cc6F)C5)cc4)CC3)cc2)c1=O [POSACONAZOLE]
Activity (Rhizopus arrhizus [1]): inactive
MIC (Rhizopus arrhizus [2]): 1 µg/mL (≈ 1.43 µM)
zone of inhibition at 5 µg/disc (Rhizopus arrhizus [3]): 23 mm
zone of inhibition at 5 µg/disc (Rhizopus arrhizus [4]): 22 mm
zone of inhibition at 5 µg/disc (Rhizopus arrhizus [5]): 17 mm
MFC (Rhizopus arrhizus [6]): 2 µg/mL (≈ 2.85 µM)
zone of inhibition at 5 µg/disc (Rhizopus arrhizus [7]): 15 mm
MIC (Rhizopus arrhizus [8]): 1 µg/mL (≈ 1.43 µM)
MIC (Rhizopus arrhizus [9]): 0.5 µg/mL (≈ 0.713 µM)
Activity (Rhizopus arrhizus [10]): inactive
MFC (Rhizopus arrhizus [11]): 1 µg/mL (≈ 1.43 µM)
MIC (Rhizopus arrhizus [12]): 0.5 µg/mL (≈ 0.713 µM)
MIC (Rhizopus arrhizus [13]): 1 µg/mL (≈ 1.43 µM)
zone of inhibition at 5 µg/disc (Rhizopus arrhizus [14]): 18 mm
MIC (Rhizopus arrhizus [15]): 0.5 µg/mL (≈ 0.713 µM)
zone of inhibition at 5 µg/disc (Rhizopus arrhizus [16]): 18 mm
zone of inhibition at 5 µg/disc (Rhizopus arrhizus [17]): 25 mm
zone of inhibition at 5 µg/disc (Rhizopus arrhizus [18]): 20 mm
MIC (Rhizopus arrhizus [19]): 0.5 µg/mL (≈ 0.713 µM)
zone of inhibition at 5 µg/disc (Rhizopus arrhizus [20]): 16 mm
MIC (Rhizopus arrhizus [21]): 0.5 µg/mL (≈ 0.713 µM)
MFC (Rhizopus arrhizus [22]): > 16 µg/mL
MFC (Rhizopus arrhizus [23]): 0.5 µg/mL (≈ 0.713 µM)
MIC (Rhizopus arrhizus [24]): 0.5 µg/mL (≈ 0.713 µM)
MIC (Rhizopus arrhizus [25]): 0.5 µg/mL (≈ 0.713 µM)
zone of inhibition at 5 µg/disc (Rhizopus arrhizus [26]): 15 mm
MIC (Rhizopus arrhizus [27]): 0.5 µg/mL (≈ 0.713 µM)
zone of inhibition at 5 µg/disc (Rhizopus arrhizus [28]): 25 mm
zone of inhibition at 5 µg/disc (Rhizopus arrhizus [29]): 25 mm
MFC (Rhizopus arrhizus [30]): > 16 µg/mL
MIC (Rhizopus arrhizus [31]): 0.25 µg/mL (≈ 0.357 µM)
zone of inhibition at 5 µg/disc (Rhizopus arrhizus [32]): 19 mm
MIC (Rhizopus arrhizus [33]): 1 µg/mL (≈ 1.43 µM)
zone of inhibition at 5 µg/disc (Rhizopus arrhizus [34]): 22 mm
MFC (Rhizopus arrhizus [35]): 0.5 µg/mL (≈ 0.713 µM)
zone of inhibition at 5 µg/disc (Rhizopus arrhizus [36]): 22 mm
MFC (Rhizopus arrhizus [37]): 1 µg/mL (≈ 1.43 µM)
zone of inhibition at 5 µg/disc (Rhizopus arrhizus [38]): 20 mm
MFC (Rhizopus arrhizus [39]): 1 µg/mL (≈ 1.43 µM)
MFC (Rhizopus arrhizus [40]): 1 µg/mL (≈ 1.43 µM)
